Assay results pooled from the literature.
Lines come from different studies, so protocols differ.
Observed: cell growth or viability

For `COc1cccc2c1C(=O)c1c(O)c3c(c(O)c1C2=O)C[C@@](O)(C(=O)CO)C[C@@H]3O[C@H]1C[C@H](N)[C@H](O)[C@H](C)O1`, the IC50 was 0.46 µM (HepG2; MTT).
`O=C(Nc1ccc(Cl)cc1)Nc1cccc(-c2cn(Cc3ccc(Cl)cc3)nn2)c1` gave an IC50 of 13 µM (Huh-7; CCK-8; 72 h).
The IC50 of `Cc1cnc(CNC(=O)c2c(=O)c3ccc(N4CCCN(C)CC4)nc3n3c2sc2ccccc23)cn1` is reported as 2.49 µM (THLE3; imaging; 72 h).
For `O=[N+]([O-])c1cc(I)c(O)c(C=NNc2ccc(Cl)cc2)c1`, the IC50 was 12.3 µM (HEK-293T; MTT; 24 h).
The IC50 of `CN1CCC(NC2CCc3[nH]c4c(C(N)=O)ccc(-c5ccccc5Cl)c4c3C2)CC1` (centres unmarked) is reported as 0.0114 µM (Ramos; 96 h).
With `COC(=O)c1ccc2c(c1)NC(=O)/C2=C(\Nc1ccc(N(C)C(=O)CN2CCN(C)CC2)cc1)c1ccccc1` the IC50 was 0.8 µM (HEK-293T; MTT; 24 h).
For `COc1ccc(NC(=O)Nc2ccc(-c3cn(Cc4ccc(Cl)cc4)nn3)cc2)cc1`, the IC50 was over 50 µM (Huh-7; CCK-8; 72 h).
`O=[N+]([O-])c1cc(Br)c(O)c(C=NNc2ccccc2)c1` has an IC50 of 23 µM (HEK-293T; MTT; 24 h).
`c1ccc(-c2noc(-c3nn(Cc4ccc5ccccc5c4)c4ccccc34)n2)cc1` gave an IC50 of 115 µM (HepG2; 48 h).
For `COc1ccc(NC(=O)NCc2cn(Cc3ccc(Cl)cc3)nn2)cc1`, the IC50 was over 50 µM (Huh-7; CCK-8; 72 h).
For `CN1CCN(c2ccc(Nc3c4ccccc4nc4ccccc34)cc2)CC1`, the IC50 was 8.63 µM (THLE3; imaging; 72 h).
For `COc1ccc(NC(=O)NCc2cn(Cc3ccc(Br)cc3)nn2)cc1`, the IC50 was over 50 µM (Huh-7; CCK-8; 72 h).
`O=[N+]([O-])c1ccc(O)c(C=NNc2ccc(C(F)(F)F)cc2)c1` has an IC50 of 17 µM (HEK-293T; MTT; 24 h).
`COc1ccc(NC(=O)Nc2cccc(-c3cn(Cc4ccc(Br)cc4)nn3)c2)cc1` has an IC50 of 15.9 µM (Huh-7; CCK-8; 72 h).
The IC50 of `O=[N+]([O-])c1cc(Br)c(O)c(C=NNc2ccc(C(F)(F)F)cc2)c1` is reported as 18 µM (HEK-293T; MTT; 24 h).
`COc1ccc(NC(=O)Nc2cccc(-c3cn(Cc4cccc(Cl)c4)nn3)c2)cc1` gave an IC50 of 13.5 µM (Huh-7; CCK-8; 72 h).
`O=C(Nc1ccc(Cl)cc1)Nc1cccc(-c2cn(Cc3cccc(Cl)c3)nn2)c1` has an IC50 of 15.1 µM (Huh-7; CCK-8; 72 h).
